{
  "source": "paper PMC6424611",
  "about": "(Journal of molecular biology, 2019)",
  "key": {"GRID2IP-2 PDZ [1]": {"target": "T1, GRID2IP-2 PDZ (Homo sapiens, UniProt A4D2P6)", "T1 sequence (A4D2P6 279-356 limits assumed)": "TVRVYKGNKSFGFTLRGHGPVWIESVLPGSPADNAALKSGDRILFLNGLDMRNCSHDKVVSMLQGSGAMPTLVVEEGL", "assay": "surface plasmon resonance", "assay_type": "binding", "conditions": "internal standard; biotinylated HPV16 E6 peptide immobilized; steady state", "how_it_was_run": "(§1)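 Biacore SPR on a CM5 chip. Streptavidin was immobilized by EDC coupling, then biotinylated HPV16 E6 peptide was captured and extensively washed. Tandem Ni/MBP-purified MBP-PDZ domains were then injected. The E6 peptide served as an internal standard.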"}, "SNTG2 PDZ": {"target": "T2, SNTG2 PDZ (Homo sapiens, UniProt Q9NY99)", "T2 sequence (Q9NY99 73-156 limits assumed)": "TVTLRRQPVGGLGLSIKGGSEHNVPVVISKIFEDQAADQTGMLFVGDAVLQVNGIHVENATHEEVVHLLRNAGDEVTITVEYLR", "assay": "surface plasmon resonance", "assay_type": "binding", "conditions": "internal standard; biotinylated HPV16 E6 peptide immobilized; steady state", "how_it_was_run": "as §1"}, "GORASP2 PDZ": {"target": "GORASP2 PDZ", "assay": "surface plasmon resonance", "assay_type": "binding, human", "conditions": "internal standard; biotinylated HPV16 E6 peptide immobilized; steady state", "how_it_was_run": "as §1"}, "HTRA1 PDZ": {"target": "HTRA1 PDZ (Homo sapiens, UniProt Q92743)", "sequence (Q92743 365-467 limits assumed)": "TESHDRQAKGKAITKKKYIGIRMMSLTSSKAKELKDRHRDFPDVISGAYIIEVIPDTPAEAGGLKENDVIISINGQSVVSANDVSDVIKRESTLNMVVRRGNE", "assay": "surface plasmon resonance", "assay_type": "binding", "conditions": "internal standard; biotinylated HPV16 E6 peptide immobilized; steady state", "how_it_was_run": "as §1"}, "MAST1 PDZ": {"target": "T3, MAST1 PDZ (Homo sapiens, UniProt Q9Y2H9)", "T3 sequence (Q9Y2H9 967-1055 limits assumed)": "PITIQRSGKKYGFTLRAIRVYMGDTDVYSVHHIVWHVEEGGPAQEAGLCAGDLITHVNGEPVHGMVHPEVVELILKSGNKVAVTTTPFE", "assay": "surface plasmon resonance", "assay_type": "binding", "conditions": "internal standard; biotinylated HPV16 E6 peptide immobilized; steady state", "how_it_was_run": "as §1"}, "PDZD7-3 PDZ": {"target": "T4, PDZD7-3 PDZ (Homo sapiens, UniProt Q9H5P4)", "T4 sequence (Q9H5P4 862-934 limits assumed)": "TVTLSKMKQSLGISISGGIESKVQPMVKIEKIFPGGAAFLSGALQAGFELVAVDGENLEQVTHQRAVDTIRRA", "assay": "surface plasmon resonance", "assay_type": "binding", "conditions": "internal standard; biotinylated HPV16 E6 peptide immobilized; steady state", "how_it_was_run": "as §1"}, "GOPC PDZ": {"target": "GOPC PDZ (Homo sapiens, UniProt Q9HD26)", "assay": "surface plasmon resonance", "assay_type": "binding", "conditions": "internal standard; biotinylated HPV16 E6 peptide immobilized; steady state"}, "SNX27 PDZ [2]": {"target": "T5, SNX27 PDZ (Homo sapiens, UniProt Q96L92)", "assay": "surface plasmon resonance", "assay_type": "binding", "conditions": "internal standard; biotinylated HPV16 E6 peptide immobilized; steady state"}, "PARD3B-1 PDZ [3]": {"target": "T6, PARD3B-1 PDZ (Homo sapiens, UniProt Q8TEW8)", "T6 sequence (Q8TEW8 201-289 limits assumed)": "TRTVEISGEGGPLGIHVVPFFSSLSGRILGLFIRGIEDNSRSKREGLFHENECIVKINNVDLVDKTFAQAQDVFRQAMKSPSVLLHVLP", "assay": "surface plasmon resonance", "assay_type": "binding", "conditions": "internal standard; biotinylated HPV16 E6 peptide immobilized; steady state", "how_it_was_run": "as §1"}, "SYNJ2BP": {"system": "SYNJ2BP", "assay": "NanoBiT protein-protein interaction assay", "assay_type": "cell-based, human", "conditions": "RSK1–SYNJ2BP sensor, 20 ng/ml EGF, serum-starved HEK293T, 60 min", "how_it_was_run": "(§2)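 Full-length RSK1 (N-terminal SmBiT) is paired with an N-terminal LgBiT fusion of the partner: ARHGEF12 isoform 2, GOPC isoform 2, PARD3B 1–913, or SYNJ2BP. Sensors are transiently co-expressed in HEK293T cells, which are serum-starved for 20 h from 4 h post-transfection and assayed with Nano-Glo at 24 h. Steady-state signal is referenced to the wild-type pair. For the EGF response (20 ng/ml, 60 min), signal is normalized to initial luminescence and to unstimulated furimazine decay. At least 6 replicates.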"}, "ARHGEF12": {"system": "ARHGEF12", "assay": "NanoBiT protein-protein interaction assay", "assay_type": "cell-based, human", "conditions": "RSK1–ARHGEF12 sensor, 20 ng/ml EGF, serum-starved HEK293T, 60 min", "how_it_was_run": "as §2"}, "PARD3B": {"system": "PARD3B", "assay": "NanoBiT protein-protein interaction assay", "assay_type": "cell-based, human", "conditions": "RSK1–PARD3B sensor, 20 ng/ml EGF, serum-starved HEK293T, 60 min", "how_it_was_run": "as §2"}, "ERK2": {"system": "ERK2", "assay": "NanoBiT protein-protein interaction assay", "assay_type": "cell-based", "conditions": "RSK1–ERK2 sensor, 20 ng/ml EGF, serum-starved HEK293T, 60 min", "how_it_was_run": "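Full-length RSK1 carries an N-terminal SmBiT tag, and full-length ERK2 is fused to LgBiT. HEK293T cells (DMEM, 10% FBS) are seeded at 2×10^4/well 24 h before FuGene HD co-transfection, then starved for 20 h in CO2-independent medium from 4 h post-transfection. After 20 ng/ml EGF, Nano-Glo luminescence is followed for 60 min and normalized to initial signal and to furimazine decay in unstimulated cells. At least 6 biological replicates.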"}, "MAGI1": {"system": "MAGI1", "assay": "NanoBiT protein-protein interaction assay", "assay_type": "cell-based, human", "conditions": "RSK1–MAGI1 sensor, 20 ng/ml EGF, serum-starved HEK293T, 60 min", "how_it_was_run": "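Full-length RSK1 (N-terminal SmBiT) is co-expressed with full-length MAGI1–LgBiT in HEK293T cells by FuGene HD transfection, then serum-starved for 20 h in CO2-independent medium. Cells are read with Nano-Glo 24 h post-transfection. Steady-state luminescence of mutant sensors is referenced to the wild-type pair. For the 20 ng/ml EGF response, signal is followed for 60 min and normalized to initial luminescence and to furimazine decay in unstimulated cells. At least 6 biological replicates.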"}, "GOPC": {"system": "GOPC", "assay": "NanoBiT protein-protein interaction assay", "assay_type": "cell-based, human", "conditions": "RSK1–GOPC sensor, 20 ng/ml EGF, serum-starved HEK293T, 60 min", "how_it_was_run": "as §2"}, "[4]": {"system": "first PDZ domain of NHERF (EBP50)", "assay": "holdup assay", "assay_type": "binding, human"}, "SNX27 PDZ [5]": {"target": "T5, SNX27 PDZ", "assay": "holdup assay", "assay_type": "binding", "conditions": "words"}, "ARHGEF12 PDZ": {"target": "T7, ARHGEF12 PDZ (Homo sapiens, UniProt Q9NZN5)", "T7 sequence (Q9NZN5 72-151 limits assumed)": "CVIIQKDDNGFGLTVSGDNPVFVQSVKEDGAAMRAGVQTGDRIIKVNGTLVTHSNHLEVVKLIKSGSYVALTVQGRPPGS", "assay": "holdup assay", "assay_type": "binding", "conditions": "words", "how_it_was_run": "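Automated holdup against N-terminally biotinylated (TTDS linker) RSK1 725–735 peptides, unphosphorylated and phosphorylated, in triplicate. PDZome v2 clones were codon-optimized and expressed in E. coli, with soluble lysate adjusted to ~4 μM. BI is the PDZ fraction depleted from the fluid phase.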"}, "PARD3B-1 PDZ [6]": {"target": "T6, PARD3B-1 PDZ", "assay": "holdup assay", "assay_type": "binding", "conditions": "words; PARD3B", "how_it_was_run": "(§3)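 Automated holdup in triplicate measured biotinylated (N-terminal TTDS linker) RSK1 725–735 peptides, unphosphorylated or phosphorylated, against E. coli-expressed PDZome v2 domains. Soluble lysate was adjusted to ~4 μM, giving 255 domains for the unphosphorylated and 252 for the phosphorylated peptide. Binding intensity (BI) is the fraction of PDZ depleted from the fluid phase. BI 0.2 was the high-confidence threshold.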"}, "[7]": {"system": "first PDZ domain of Scribble", "assay": "holdup assay", "assay_type": "binding, human"}, "GRID2IP-2 PDZ [8]": {"target": "T1, GRID2IP-2 PDZ", "assay": "holdup assay", "assay_type": "binding", "conditions": "words; GRID2IP", "how_it_was_run": "as §3"}, "RhoA": {"system": "RhoA", "assay": "G-LISA RhoA activation assay", "assay_type": "cell-based", "conditions": "ARHGEF12 mutants, n=4"}},
  "note": "Where no end group is shown, it is not given here. The star is where a group is joined. Biotin = O=C1N[C@H]2[C@H](CS[C@H]2CCCCC(=O)*)N1; TTDS = NCCCOCCOCCOCCCNC(=O)CCC(=O)*",
  "data": [
    {"compound": "CC(C)C[C@H](NC(=O)[C@H](CCC(N)=O)NC(=O)[C@@H](NC(=O)[C@H](CCC(=O)O)NC(=O)[C@H](CCCNC(=N)N)NC(=O)[C@H](CCCNC(=N)N)NC(=O)[C@@H](NC(=O)[C@H](CCCNC(=N)N)NC(=O)[C@H](CO)NC(=O)[C@@H](N)CO)[C@@H](C)O)[C@@H](C)O)C(=O)O", "note": "[HPV16 E6]", "values": [
      {"measurement": "KD, SPR, HPV16 E6", "setting": "GRID2IP-2 PDZ [1]", "result": "no binding"},
      {"measurement": "KD, SPR, HPV16 E6", "setting": "SNTG2 PDZ", "result": "no binding"},
      {"measurement": "KD, SPR, HPV16 E6", "setting": "GORASP2 PDZ", "result": "no binding"},
      {"measurement": "KD, SPR, HPV16 E6", "setting": "HTRA1 PDZ", "result": "no binding"},
      {"measurement": "KD, SPR, HPV16 E6", "setting": "MAST1 PDZ", "result": "no binding"},
      {"measurement": "KD, SPR, HPV16 E6", "setting": "PDZD7-3 PDZ", "result": "no binding"},
      {"measurement": "KD, SPR, HPV16 E6", "setting": "GOPC PDZ", "result": "no binding"},
      {"measurement": "KD, SPR, HPV16 E6", "setting": "SNX27 PDZ [2]", "result": "no binding"},
      {"measurement": "KD, SPR, HPV16 E6", "setting": "PARD3B-1 PDZ [3]", "result": "no binding"}
    ]},
    {"compound": "EGF: epidermal growth factor (Sigma-Aldrich), 20 ng/ml (NSDSECPLSHDGYCLHDGVCMYIEALDKYACNCVVGYIGERCQYRDLKWWELR; UniProt P01133 971-1023, looked up)", "values": [
      {"measurement": "change in luminescence after EGF", "setting": "SYNJ2BP", "result": "increased luminescence"},
      {"measurement": "change in luminescence after EGF", "setting": "ARHGEF12", "result": "decrease in luminescence"},
      {"measurement": "change in luminescence after EGF", "setting": "PARD3B", "result": "did not show any change"},
      {"measurement": "change in luminescence after EGF", "setting": "ERK2", "result": "time-modulated decrease of the luminescence signal"},
      {"measurement": "change in luminescence after EGF", "setting": "MAGI1", "result": "decrease in luminescence"},
      {"measurement": "change in luminescence after EGF", "setting": "GOPC", "result": "decrease in luminescence"}
    ]},
    {"compound": "RSK1 PBM: PDZ binding motif of the RSK1 C-terminal tail ({Biotin-TTDS}-RRVRKLPSTTL)", "values": [
      {"measurement": "interaction detected", "setting": "[4]", "result": "did not detect any interaction"},
      {"measurement": "effect of phosphorylation on binding", "setting": "SNX27 PDZ [5]", "result": "promoted by phosphorylation"},
      {"measurement": "effect of phosphorylation on binding", "setting": "ARHGEF12 PDZ", "result": "mostly eliminated"},
      {"measurement": "affinity to both states of the RSK1 PBM", "setting": "PARD3B-1 PDZ [6]", "result": "comparable affinities to both states"},
      {"measurement": "BI", "setting": "[7]", "result": "0.17–0.18"},
      {"measurement": "effect of phosphorylation on binding", "setting": "GRID2IP-2 PDZ [8]", "result": "mostly eliminated"}
    ]},
    {"compound": "S1288E: ARHGEF12 mutant mimicking the RSK1 phosphorylation site", "values": [
      {"measurement": "decrease of RhoA signal by ARHGEF12 mutation", "setting": "RhoA", "result": 20, "unit": "%"}
    ]}
  ]
}
